The results in this text go back to BindingDB's records for doi:10.1021/acs.jmedchem.6b01066 (University of Copenhagen, 2016).

This experiment concerns the target T1, Excitatory amino acid transporter 3 (Homo sapiens, UniProt P43005).
T1 sequence (P43005 whole entry): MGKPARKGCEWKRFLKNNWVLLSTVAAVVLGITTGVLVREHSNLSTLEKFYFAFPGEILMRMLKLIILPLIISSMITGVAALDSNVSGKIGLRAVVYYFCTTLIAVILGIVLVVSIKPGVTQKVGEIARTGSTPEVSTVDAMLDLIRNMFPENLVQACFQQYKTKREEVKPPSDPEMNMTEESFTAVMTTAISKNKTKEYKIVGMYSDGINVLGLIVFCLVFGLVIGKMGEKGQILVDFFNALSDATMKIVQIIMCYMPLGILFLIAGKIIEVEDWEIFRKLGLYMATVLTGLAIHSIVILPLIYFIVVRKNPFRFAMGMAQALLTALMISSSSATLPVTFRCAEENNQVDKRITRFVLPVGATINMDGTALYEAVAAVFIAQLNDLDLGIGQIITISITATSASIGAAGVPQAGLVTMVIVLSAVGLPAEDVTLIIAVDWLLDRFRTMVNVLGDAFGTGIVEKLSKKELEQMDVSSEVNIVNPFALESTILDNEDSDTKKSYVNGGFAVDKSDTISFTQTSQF
As to the kind of experiment: Inhibition of [3H]-D-Asp uptake at human EAAT3 expressed in HEK293 cells measured after 3 mins by TopCount method. The gist of the method:
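Stably transfected EAAT1-, EAAT2- or EAAT3-HEK293 lines grown in high-glucose GlutaMAX DMEM with 5% dialyzed FBS, penicillin/streptomycin and […]. Cells were seeded and reached confluence in 16−24 h, then washed in uptake buffer (HBSS, 20 mM HEPES, 1 mM CaCl₂, 1 mM MgCl₂, pH 7.4). Uptake ran 3 min at room temperature with 100 nM [³H]-D-aspartate plus test compound at varied concentrations. Two ice-cold washes, then scintillation counting. IC₅₀ from concentration−inhibition curves, n = 3−5.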

pIC50: −log10 of the molar value.

For `N[C@H](C(=O)O)C(NC(=O)Oc1ccccc1)C(=O)O` (stereo partly specified), the pIC50 was 3.50.

Broadly, the pIC50 is the negative decadic logarithm of the IC50, by convention in mol/L.
